Source: ChEMBL document CHEMBL1122504, “Heterocyclic Quinones. 4. A new highly cytotoxic drug: 6,7-bis(1-aziridinyl)-5,8-quinazolinedione” (1983)
“And” between values parts separate entries of the source, which are not always exact repeats. Equal entries are not always repeated.

Legend:
P388 [1] = assay: Median survival time of P388 lymphocytic leukemia cell line after a dose of 20 mg/kg administered intraperitoneally on Q01Dx01 treatment schedule; assay type: functional, Mus musculus; settings: route intraperitoneal
How it was run: (§1)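 P388 leukaemia: DBA/2 mice inoculated with 10^6 cells on day 0; treatment began day 1 at the stated route and schedule. Drug was dissolved in 0.15 M NaCl saline. The read-out was median survival time (MST, days), with toxicity taken as survivors on day 5. T/C% = treated MST/control MST × 100; ≥125% is considered significant.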

Salmonella typhimurium [2] = assay: Mutagenesis test was performed at 60 uM concentration in Salmonella Typhimurium TA 100; assay type: functional, Salmonella enterica subsp. enterica serovar Typhimurium
How it was run: (§2)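 Salmonella typhimurium his auxotrophs TA98 and TA100 were tested by liquid suspension without metabolic activation. Overnight Oxoid nutrient broth cultures were subcultured, grown 2 h, then exposed to drug for 5 h. Cells were washed, resuspended to A650 2.50, and plated in top agar (0.6% agar, 0.6% NaCl). His+ revertants per plate were counted after 48 h at 37 °C; values are means of three assays.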

Sarcoma-180 [3] = assay: MST of treated animal over control when administered at a dose of 20 mg/kg intraperitoneally on Q01Dx01 treatment schedule in sarcoma 180 cell lines; assay type: functional, Mus musculus; settings: route intraperitoneal
How it was run: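 Sarcoma 180: Swiss mice inoculated ip with 10^6 cells on day 0, with single ip injection of drug in 0.15 M NaCl saline. Median survival time was recorded in days, with toxicity taken as survivors on day 5. T/C% = treated MST/control MST × 100; >125% is considered significant.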

P388 [4] = assay: Median survival time of P388 lymphocytic leukemia cell line after a dose of 20 mg/kg administered perorally on Q01Dx07 treatment schedule; assay type: functional, Mus musculus; settings: route oral; how it was run: as §1
P388 [5] = assay: Median survival time of P388 lymphocytic leukemia cell line after a dose of 15 mg/kg administered intravenously on Q01Dx01 treatment schedule; assay type: functional, Mus musculus; settings: route intravenous; how it was run: as §1
P388 [6] = assay: MST of treated animal over control when administered at a dose of 15 mg/kg intravenously on Q01Dx01 treatment schedule; assay type: functional, Mus musculus; settings: route intravenous; how it was run: as §1
P388 [7] = assay: Number of survivors of P388 lymphocytic leukemia cell line on day 5/ number of treated mice at a dose of 5 ip injection of 10 mg/kg on Q01Dx05 treatment schedule; 10/10; assay type: functional, Mus musculus; settings: route intraperitoneal
P388 [8] = assay: MST of treated animal over control when administered at a dose of 20 mg/kg perorally on Q01Dx07 treatment schedule; assay type: functional, Mus musculus; settings: route oral; how it was run: as §1
L1210 [9] = assay: Median survival time of L1210 cell line after a dose of 10 mg/kg administered intraperitoneally on Q01Dx01 treatment schedule; assay type: functional, Mus musculus; settings: route intraperitoneal
How it was run: (§3)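 L1210 leukaemia: DBA/2 mice inoculated ip with 10^5 cells on day 0, with ip drug in 0.15 M NaCl saline on the stated schedule. The read-out was median survival time in days, with toxicity taken as survivors on day 5. T/C% = treated MST/control MST × 100; >125% is considered significant.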

Salmonella typhimurium [10] = assay: Mutagenesis test was performed at 20 uM concentration in Salmonella Typhimurium TA 98; assay type: functional, Salmonella enterica subsp. enterica serovar Typhimurium; how it was run: as §2
P388 [11] = assay: MST of treated animal over control when administered at a dose of 10 mg/kg intraperitoneally on Q01Dx05 treatment schedule; assay type: functional, Mus musculus; settings: route intraperitoneal; how it was run: as §1
Salmonella typhimurium [12] = assay: Mutagenesis test was performed at 60 uM concentration in Salmonella Typhimurium TA 98; assay type: functional, Salmonella enterica subsp. enterica serovar Typhimurium; how it was run: as §2
P388 [13] = assay: Number of survivors of P388 lymphocytic leukemia cell line on day 5/ number of treated mice at a dose of 1 i.v. injection of 2.5 mg/kg on Q01Dx01 treatment schedule; 9/10; assay type: functional, Mus musculus; settings: route intravenous
B16 [14] = assay: Number of survivors of B16 melanocarcinoma cell line on day 5/ number of treated mice at a dose of 1 ip injection of 10 mg/kg on Q01Dx01 treatment schedule; 10/10; assay type: functional, Mus musculus; settings: route intraperitoneal
L1210 [15] = assay: Median survival time of L1210 cell line after a dose of 5 mg/kg administered intraperitoneally on Q01Dx09 treatment schedule; assay type: functional, Mus musculus; settings: route intraperitoneal; how it was run: as §3
Salmonella typhimurium [16] = assay: Mutagenesis test was performed at 4 uM concentration in Salmonella Typhimurium TA 98; assay type: functional, Salmonella enterica subsp. enterica serovar Typhimurium; how it was run: as §2
L1210 [17] = assay: Number of survivors of L1210 cell line on day 5/ number of treated mice at a dose of 9ip injection of 5 mg/kg on Q01Dx09 treatment schedule; 10/10; assay type: functional, Mus musculus
Salmonella typhimurium [18] = assay: Mutagenesis test was performed at 0.3 uM concentration in Salmonella Typhimurium TA 100; assay type: functional, Salmonella enterica subsp. enterica serovar Typhimurium; how it was run: as §2
L1210 [19] = assay: Median survival time of L1210 cell line after a dose of 15 mg/kg administered intraperitoneally on Q01Dx02 treatment schedule; assay type: functional, Mus musculus; settings: route intraperitoneal; how it was run: as §3
B16 [20] = assay: Number of survivors of B16 melanocarcinoma cell line on day 5/ number of treated mice at a dose of 1 ip injection of 5 mg/kg on Q01Dx01 treatment schedule; 09/10; assay type: functional, Mus musculus; settings: route intraperitoneal
L1210 [21] = assay: Concentration that decreases the growth rate of the L1210 cells by 50% after 48 hr of culture; assay type: functional; settings: Mus musculus, L1210, 48 h; read-out: ID50 (the source's name)
How it was run: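 L1210 leukemia cells cultured with increasing drug concentrations for 48 h at 37 °C under 5% CO2. Percentage inhibition of control growth was fitted by least-squares linear regression against log dose, and the concentration lowering control growth by 50% was estimated from the regression equation.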

P388 [22] = assay: Median survival time of P388 lymphocytic leukemia cell line after a dose of 2.5 mg/kg administered intravenously on Q01Dx01 treatment schedule; assay type: functional, Mus musculus; settings: route intravenous; how it was run: as §1
B16 [23] = assay: Number of survivors of B16 melanocarcinoma cell line on day 5/ number of treated mice at a dose of 1 ip injection of 2.5 mg/kg on Q01Dx01 treatment schedule; 10/10; assay type: functional, Mus musculus; settings: route intraperitoneal
L1210 [24] = assay: MST of treated animal over control when administered at a dose of 2.5 mg/kg intraperitoneally on Q01Dx09 treatment schedule in L1210 cell lines; assay type: functional, Mus musculus; settings: route intraperitoneal; how it was run: as §3
L1210 [25] = assay: MST of treated animal over control when administered at a dose of 10 mg/kg intraperitoneally on Q01Dx05 treatment schedule in L1210 cell lines; assay type: functional, Mus musculus; settings: route intraperitoneal; how it was run: as §3
Salmonella typhimurium [26] = assay: Mutagenesis test was performed at 0.3 uM concentration in Salmonella Typhimurium TA 98; assay type: functional, Salmonella enterica subsp. enterica serovar Typhimurium; how it was run: as §2
B16 [27] = assay: MST of treated animal over control when administered at a dose of 5 mg/kg intraperitoneally on Q01Dx01 treatment schedule in B16 melanocarcinoma cell lines; assay type: functional, Mus musculus; settings: route intraperitoneal
How it was run: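 B16 melanocarcinoma: C57Bl/6 mice implanted sc with cell suspension on day 0; single ip dose in 0.15 M NaCl saline given on day 1. Median survival time was recorded in days, with toxicity taken as survivors on day 5. T/C% = treated MST/control MST × 100; >125% is considered significant.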

P388 [28] = assay: Number of survivors of P388 lymphocytic leukemia cell line on day 5/ number of treated mice at a dose of 1 i.v. injection of 15 mg/kg on Q01Dx01 treatment schedule; 5/10; assay type: functional, Mus musculus; settings: route intravenous
P388 [29] = assay: Number of survivors of P388 lymphocytic leukemia cell line on day 5/ number of treated mice at a dose of 1 i.v. injection of 15 mg/kg on Q01Dx01 treatment schedule; 10/10; assay type: functional, Mus musculus; settings: route intravenous
Sarcoma-180 [30] = assay: Number of survivors of sarcoma 180 cell line on day 5/ number of treated mice at a dose of 1 ip injection of 20 mg/kg on Q01Dx01 treatment schedule; 10/10; assay type: functional, Mus musculus; settings: route intraperitoneal

O=C1C(N2CC2)=C(N2CC2)C(=O)c2ncncc21 gave an MST (P388 [1]) of 9.5 days, a Revertants/plate (Salmonella typhimurium [2]) of 501 and a T/C (Sarcoma-180 [3]) of 110%. The MST (P388 [4]) was 7.6 days, the MST (P388 [5]) was 10.4 days and the T/C (P388 [6]) was 139% and 114%. For the same compound, the “Toxicity Survivors” value (P388 [7]) was 10, the T/C (P388 [8]) was 105% and the MST (L1210 [9]) was 9.4 days. It also gave a Revertants/plate (Salmonella typhimurium [10]) of 98, a T/C (P388 [11]) of 84% and a Revertants/plate (Salmonella typhimurium [12]) of 1080. For the same compound, the “Toxicity Survivors” value (P388 [13]) was 9, the “Toxicity Survivors” value (B16 [14]) was 10 and the MST (L1210 [15]) was 9.1 days. For the same compound, the Revertants/plate (Salmonella typhimurium [16]) was 81, the “Toxicity Survivors” value (L1210 [17]) was 10 and the Revertants/plate (Salmonella typhimurium [18]) was 76. The MST (L1210 [19]) was 9 days, the “Toxicity Survivors” value (B16 [20]) was 9 and the IC50 (L1210 [21]) was 0.02 µg/mL and 80 nM. For the same compound, the MST (P388 [22]) was 10.4 days, the “Toxicity Survivors” value (B16 [23]) was 10 and the T/C (L1210 [24]) was 109%. The T/C (L1210 [25]) was 69%, the Revertants/plate (Salmonella typhimurium [26]) was 84 and the T/C (B16 [27]) was 126%. The “Toxicity Survivors” value (P388 [28]) was 5, the “Toxicity Survivors” value (P388 [29]) was 10 and the “Toxicity Survivors” value (Sarcoma-180 [30]) was 10.
